From PubChem
NOD2-RIPK2 inh – NOD2-RIPK2 binding disruptors in cells, primary screen, fluorescence, CHO cells, BLA complementation | Receptor-interacting serine/threonine-protein kinase 2 (Homo sapiens), O43353 | CCF4 ratio | inhibition, % at 4.98 µM | hit rate 0.38% among 360,000 | AID 624267, 2012; in the data active = inhibition above about 21%
beta cell repl – inducers of MIN6 beta-cell proliferation, primary screen, ATP luminescence, uHTS; hit rate 0.29% among 330,000; MIN6 cells proliferation, ATPlite luminescence, 48 h; cells starved in 0.2% serum; 100% = growth in 10% serum; proliferation, % at 10 µM;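 active = compounds whose signal lies at least 3.5 SD above the mean of all wells on their plate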
MC4R ag barr – MC4R agonists recruiting beta-arrestin, primary screen, cell-based, luminescence, agonist arm of biased-ligand search. hit rate 0.98% among 360,000. U2OS MC4R beta-arrestin complementation; percent of melanotan II response, DMSO zero. Melanocortin receptor 4 (Homo sapiens), P32245. AID 540308, 2011. activation, % at 8.9 µM;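 active = activation above a per-plate cutoff, the mean activation of sample wells on that plate plus 3 SD, cut at about 8% in these data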
TLR4 MyD88 comp – inhibitors of TLR4-MyD88 association in cells, primary screen, cell-based, HeLa CL3-4, BLA complementation, FRET ratio; AID 861, 2007; hit rate 0.18% among 200,000; inhibition, % at 8.4 µM; HeLa CL3-4 TLR4/MyD88 BLA complementation; in the data active = inhibition above about 25%
Target sequence (O00206 whole entry, looked up): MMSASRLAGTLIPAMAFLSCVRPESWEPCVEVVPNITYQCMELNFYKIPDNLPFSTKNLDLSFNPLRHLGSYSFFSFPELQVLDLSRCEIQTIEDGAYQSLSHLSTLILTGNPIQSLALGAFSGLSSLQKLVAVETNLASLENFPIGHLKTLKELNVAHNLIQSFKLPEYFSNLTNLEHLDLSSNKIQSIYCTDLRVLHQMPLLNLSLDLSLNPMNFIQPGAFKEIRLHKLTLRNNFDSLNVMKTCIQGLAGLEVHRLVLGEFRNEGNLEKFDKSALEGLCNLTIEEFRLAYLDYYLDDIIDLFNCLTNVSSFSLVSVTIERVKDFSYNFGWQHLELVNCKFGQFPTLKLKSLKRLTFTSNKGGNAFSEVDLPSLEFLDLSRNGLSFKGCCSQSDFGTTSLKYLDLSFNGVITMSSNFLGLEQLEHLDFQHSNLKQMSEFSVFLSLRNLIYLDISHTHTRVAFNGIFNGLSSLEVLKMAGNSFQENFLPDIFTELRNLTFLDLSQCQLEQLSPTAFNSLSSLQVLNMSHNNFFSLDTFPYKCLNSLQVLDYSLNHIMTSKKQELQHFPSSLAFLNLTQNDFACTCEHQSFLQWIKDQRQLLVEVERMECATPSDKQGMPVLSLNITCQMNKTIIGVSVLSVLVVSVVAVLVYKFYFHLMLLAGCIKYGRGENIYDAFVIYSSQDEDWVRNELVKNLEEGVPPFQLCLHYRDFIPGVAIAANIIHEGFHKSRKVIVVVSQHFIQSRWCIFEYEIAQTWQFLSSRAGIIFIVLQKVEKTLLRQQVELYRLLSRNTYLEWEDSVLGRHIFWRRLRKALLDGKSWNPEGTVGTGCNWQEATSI
Target sequence (Q99836 whole entry, looked up): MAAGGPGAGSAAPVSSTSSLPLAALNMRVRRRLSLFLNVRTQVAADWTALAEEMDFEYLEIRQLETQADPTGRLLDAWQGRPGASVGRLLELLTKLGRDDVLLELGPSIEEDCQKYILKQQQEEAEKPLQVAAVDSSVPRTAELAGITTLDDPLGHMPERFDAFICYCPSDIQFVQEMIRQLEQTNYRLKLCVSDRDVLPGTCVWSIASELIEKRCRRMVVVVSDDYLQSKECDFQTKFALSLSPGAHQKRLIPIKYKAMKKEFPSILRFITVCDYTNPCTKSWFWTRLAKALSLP
TLR9-MyD88 inh – inhibitors of TLR9-MyD88 association in cells, primary screen, cell-based, CHO, BLA complementation, fluorescence; CCF4 FRET ratio; inhibition, % at 4.98 µM; hit rate 0.21% among 340,000;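 active = inhibition above the mean over all tested compounds plus 3 SD, cut at about 21% in these data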
MC4R antagonist – MC4R antagonists of cAMP signaling, primary screen, cell-based, TR-FRET, antagonist arm of biased-ligand search; AID 540295, 2011; inhibition, % at 6.5 µM; Melanocortin receptor 4 (Homo sapiens), P32245; hit rate 0.48% among 360,000; MC4R-expressing cells, MTII-stimulated cAMP, LANCE TR-FRET;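 active = inhibition above its plate's cutoff, the mean of tested wells on that plate plus 3 SD, cut at about 29% in these data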
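Material – human MC4R-expressing U2OS cells · Repeats – no replicates · Detection – TR-FRET with Eu-cAMP and labeled anti-cAMP, 671 nm · Times – compound 30 min, challenge 1 h, detection 1 h · Compound – single nominal compound dose of 6.5 µM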
cAMP nonselect – nonselective cAMP signaling inhibitors, parental cells, counter-screen for MC4R biased antagonist project, cell-based, TR-FRET, U2OS, forskolin, triplicate; shares compounds with MC4R antagonist; LANCE TR-FRET; inhibition, % at 6.5 µM; hit rate 26% among 1,600; AID 602193, 2012;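 active = mean inhibition over triplicates above the low-control well mean plus 3 SD, set per campaign, cut at about 13% in these data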;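 also: signal is single emission at 671 nm which falls as cellular cAMP rises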
MC4R cAMP antag – MC4R cAMP antagonists, retest, confirmation, cell-based, TR-FRET; shares compounds with MC4R antagonist; MC4R-expressing cells, MTII-stimulated cAMP; inhibition, % at 6.5 µM; hit rate 27% among 1,600; in the data active = inhibition above about 29%
Hits are given with their value; – = inactive; · = no result shown; + = active, no number. Compounds with a hit are over-represented: about 2.1% of the library has one in this group of screens.

SMILES	NOD2-RIPK2 inh	beta cell repl	MC4R ag barr	TLR4 MyD88 comp	TLR9-MyD88 inh	MC4R antagonist	cAMP nonselect	MC4R cAMP antag
CCOc1ccccc1N(C(=O)c1snc(C(N)=O)c1N)C(C(=O)NCc1ccccc1)c1ccc(O)cc1 (centres undefined)	–	–	–	·	–	31	–	–
C[C@H](O)C#Cc1ccc2c(c1)O[C@@H](CN(C)Cc1ccc(-c3ccccc3)cc1)[C@H](C)CN([C@@H](C)CO)S2(=O)=O	–	·	–	·	–	39.3	–	28.6
CC(Oc1ccccc1F)C(=O)NNC(=O)c1cccc(S(=O)(=O)N2CCN(C)CC2)c1 (centres undefined)	–	–	–	·	–	–	·	·
COC(=O)c1ccccc1NC(=O)Nc1cc(C(C)(C)C)on1	–	–	–	·	–	–	·	·
O=C(Cn1ncc(Cl)c(Cl)c1=O)N1CCN(Cc2ccccc2)CC1	–	·	–	–	–	29	26	40
COC(=O)C(CC(C)C)NC(=O)/C=C/c1ccc(Cl)cc1 (centres undefined)	–	–	–	–	–	35	–	–
Cc1ccc(C(=O)NCC(=O)N(C)CC(=O)Nc2ccccc2Br)s1	–	–	–	·	–	–	·	·
O=C(CN(Cc1ccco1)Cc1ccco1)Nc1cc(S(=O)(=O)N2CCCCC2)ccc1Cl	–	–	–	·	–	29	–	–
O=c1c2ccccc2sn1-c1nccs1	–	·	–	–	·	38	–	–
CCOC(=O)C(C)(C)N(Cc1ccc(Cl)cc1)S(=O)(=O)c1ccc(Cl)c([N+](=O)[O-])c1	·	–	·	–	·	·	·	·
CCOCc1nnc(NC(=O)C2CC(=O)N(C3CCCC3)C2)s1 (centres undefined)	–	–	–	·	–	–	·	·
Cc1noc(C)c1COC(=O)c1csc2c1CCCC2	–	–	–	·	–	–	·	·
Cc1onc(-c2ccccc2)c1C(=O)N1CCC(C)(C(=O)O)C1 (centres undefined)	–	·	–	·	·	–	·	·
CC(C)C1CC(CCNCc2ccc(N(C)C)cc2)(c2ccccc2)CCO1 (centres undefined)	–	–	–	–	–	–	·	·
O=S(=O)(O)c1nc2ccccc2[nH]1	–	–	–	·	–	34.9	–	–
O=C(NC1=NCCS1)c1cccc(OC(F)F)c1	–	–	–	–	–	–	·	·
O=C(c1cccs1)N(Cc1nc2sc3c(c2c(=O)[nH]1)CCCC3)C1CCCC1	–	–	–	–	–	30	–	–
O=C(Nc1nccs1)c1cc2cc(Cl)ccc2oc1=O	–	–	–	·	–	33	–	–
CCOC(=O)c1cc(-c2ccccc2)sc1NC(=O)COC(=O)c1ccc(Cl)c(S(N)(=O)=O)c1	–	–	–	–	–	29	–	–
O=C1C(=Cc2ccc(Cl)cc2)Cc2ccccc21	–	·	·	·	·	·	·	·
Cc1noc(C)c1COC(=O)/C=C/c1ccc(Cl)cc1	–	–	–	–	–	31	–	–
CCC1CCC/C1=N\NC(=O)c1ccoc1C (centres undefined)	–	–	–	·	–	–	·	·
